Shown are actives, neighbours in structure and some others; about 1.5% of the full set was active somewhere.
Rpn11 block: Rpn11 (PSMD14) deubiquitinase inhibitors, primary screen, biochemical, fluorescence polarization, uHTS; AID 588493, 2011; human 26S proteasome, Ub4-pepOG fluorescence polarization; 20S core pre-blocked with epoxomicin; 26S proteasome non-ATPase regulatory subunit 14 (Homo sapiens), O00487; 360,000 tested, 0.59% active; calls only at 20 µM;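 active = inhibition at 20 µM, scaled to each plate's controls, above about 33%, limit read from the data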
CSN deneddyl inh: inhibitors of CSN-mediated cullin deneddylation, primary screen, biochemical, fluorescence polarization, uHTS | COP9 signalosome complex subunit 5 (Homo sapiens), Q92905 | Purified CSN, SCF-Nedd8-OG deneddylation | inhibition, % at 12.5 µM | 360,000 tested, 0.38% active;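 active = pattern-corrected inhibition above about 35%, with an unprinted fluorescence ratio check between 0.5 and 1.5, limit read from the data, passing the limit was not always enough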;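 also: 0% = enzyme with substrate and 100% = substrate without enzyme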
Target sequence (Q92905 whole entry, looked up, one chain of several): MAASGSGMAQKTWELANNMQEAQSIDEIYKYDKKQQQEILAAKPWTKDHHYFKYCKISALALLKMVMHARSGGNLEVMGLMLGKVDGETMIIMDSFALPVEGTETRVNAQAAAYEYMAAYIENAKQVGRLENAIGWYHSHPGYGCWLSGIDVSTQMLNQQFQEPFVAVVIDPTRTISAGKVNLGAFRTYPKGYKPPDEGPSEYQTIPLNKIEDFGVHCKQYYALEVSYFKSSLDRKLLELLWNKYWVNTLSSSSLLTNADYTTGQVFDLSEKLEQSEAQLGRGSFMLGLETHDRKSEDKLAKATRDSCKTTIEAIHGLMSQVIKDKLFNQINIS
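Test system: Human Csn5 produced in HEK293T cells | Compound: 12.5 µM single point | Times: 90 min, room temperature | Signal: Fluorescence polarization readout | Read-out basis: % inhibition of substrate cleavage by Csn5 | Controls: no-enzyme wells high, enzyme-with-substrate wells low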
HNF4A DNA FP: change in binding of human HNF4A to DNA, primary screen, biochemical, fluorescence polarization, FITC-DNA | Hepatocyte nuclear factor 4-alpha (Homo sapiens), P41235 | 1 h | activity change, % at 10 µM | 360,000 tested, 0.3% active; in the data active = activity change above about 30%, passing the limit was not always enough
TPT1 inhibitor: Candida albicans TPT1 enzyme inhibitors, primary screen, biochemical, fluorescence polarization; 300,000 tested, 0.81% active; recombinant caTPT1, FP RNA substrate dephosphorylation; inhibition, % at 5 µM;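 active = inhibition above the mean of all tested compounds plus 3 SD, set per screening campaign, cut at about 24% in these data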;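 also: plate controls were DMSO alone for no effect and ferristatin control at 100 nM for full effect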
* marks the source's active call; other numbers are inactive results; i = inactive; . = not tested or not shown; + = active, no number.

SMILES | Rpn11 block | CSN deneddyl inh | HNF4A DNA FP | TPT1 inhibitor
COc1ccc(-c2nsc3c(N4CCN(C(=O)c5ccco5)CC4)ncnc23)cc1 | i | 1 | 1 | -6
O=C(CSc1nc(-c2ccc(F)cc2)nc2c1Cc1ccccc1O2)Nc1ccc(C(=O)O)cc1 | + | 26 | -77 | .
COc1cccc(Nc2ccccc2C(=O)O)c1 | i | -2 | -2 | 1
CC1(C)N=C(N)N=C(N)N1c1ccc(CCCCc2ccccc2)cc1 | i | 3 | -2 | .
Cc1cc(Br)cn2c(Cc3ccccc3C(F)(F)F)c(-c3cccc(Br)c3)nc12 | . | -1 | -5 | .
COc1ccc(CN2CC[C@@H]3CN(C(C)=O)[C@H](c4ccccc4Br)C[C@@H]32)cc1 | i | 161* | 1 | .
NC(=O)CSC1=N/C(=C\c2ccco2)C(=O)N1c1ccc(OC(F)F)cc1 | i | 14 | 7 | 10
CC(Oc1ccccc1Cl)C(=O)N(Cc1ccco1)C1CCS(=O)(=O)C1 (centres undefined) | i | 7 | 31* | -2
CC(=O)NC1=NN(c2ccccc2)C(=O)C1 | i | 1 | 1 | 3
O=C(COc1ccccc1)N[C@@H]1c2ccccc2CC[C@@H]1O | i | 57* | -1 | .
O=c1[nH]c2ccccc2nc1/C=C/c1ccc(O)cc1 | . | 6 | 36* | .
Cn1ccc2c(-c3ccc4c(c3)OCCO4)cc3c(c21)C1CCC3C1 (centres undefined) | i | 117* | 2 | .
CC1=NN(c2ccccc2)C(=O)/C1=C\c1cn(CCC#N)nc1-c1ccc(Cl)cc1 | i | 0 | 35* | 5
CCOC(=O)c1cccc(C2=CC(=O)C[C@H](c3ccc(OC)cc3)C2)c1 | i | 95* | -4 | .
CS(=O)(=O)N1Cc2cc(C(=O)NCC3CCCCC3)nc(-c3cccc(-c4cccnc4)c3)c2[C@H]1CCO | . | -4 | 3 | .
Cc1nnc(N2CCCC(C(=O)Nc3cc(F)ccc3F)C2)c2nn(-c3ccccc3)c(C)c12 (centres undefined) | i | -1 | 9 | 3
O=C(C[C@@H]1C/C=C\CCC(=O)O[C@H](c2ccccc2)CNC1=O)N[C@H](CO)Cc1ccccc1 | i | -4 | 2 | .
Cc1ccccc1NC(=O)Cn1c(CCC(=O)O)ccc1-c1cccs1 | i | -3 | -1 | 3
O=c1onc(-c2ccccc2Cl)n1-c1ccccc1Cl | i | 5 | 2 | -1
Cn1c(SCC(=O)c2ccc3c(c2)Cc2ccccc2-3)nnc1-c1ccccc1 | i | 74* | 3 | -2
Cc1[nH]c2ccccc2c1/C=N/Nc1ccc(F)cc1F | . | . | . | 13
CCN(CC(=O)Nc1ccc(NC(C)=O)cc1)C(=O)c1cc(CN2C(=O)c3ccccc3C2=O)ccc1OC | i | 3 | 4 | -2
COc1ccc(C(=O)C=Cc2ccc3c(c2)OCO3)cc1OC | i | 4 | 0 | .
Cc1cc(F)ccc1NC(=O)c1cc(S(=O)(=O)N2CCOCC2)cn1C | i | -2 | 0 | 1
O=C(OCc1cc(=O)n2c(n1)sc1ccccc12)c1ccc2c(=O)n3c(nc2c1)CCC3 | i | 36* | -39 | -1
SMILES | Rpn11 block | CSN deneddyl inh | HNF4A DNA FP | TPT1 inhibitor
Nc1nc(CN2CCC(Cc3ccccc3)CC2)nc(Nc2ccccc2)n1 | i | 0 | 54* | 1
N#Cc1c(NC(=O)c2ccco2)sc2c1CCC2 | i | 39* | -16 | 2
CNC(=O)OCN1C(=O)C2CC=CCC2C1=O (centres undefined) | i | -2 | 2 | .
COc1ccc(CN2CCC(=O)N([C@H](CO)CC(C)C)CC2)cc1OC | i | 5 | -1 | -3
CC(C)OC(=O)c1nn2c(C(F)(F)F)cc(-c3ccco3)nc2c1Cl | . | 14 | 65* | 5
Cc1occc1-c1nnc(SCC(N)=O)n1Cc1ccccc1 | i | -11 | 1 | -1
CNS(=O)(=O)c1ccc(NC(=O)c2cnn3c(C(F)F)cc(-c4ccccc4)nc23)cc1 | i | 72* | -11 | -4
C1CCN2CC3CC(CN4CCCC[C@@H]34)[C@H]2C1 | i | -3 | 5 | .
CC1=C(C(=O)N2CCCCCC2)CC(CC(=O)NC2CCCCC2)C(=O)N1Cc1ccccc1 (centres undefined) | i | 117* | -4 | .
Cc1cc(C)c(C(=O)c2cccs2)c(C)c1 | i | 1 | 3 | .
O=C(COc1ccc([N+](=O)[O-])cc1)NC(C(=O)O)C(O)c1cccc([N+](=O)[O-])c1 (centres undefined) | i | 53* | 8 | -1
O=C(C[C@@H]1C[C@H]2c3cc(NC(=O)c4cccnc4)ccc3O[C@H]2[C@H](CO)O1)NCc1ccc(Oc2ccccc2)cc1 | i | 3 | 3 | .
CCOC(=O)C1CCN(c2nc3ccccc3nc2C(C#N)C(=O)OC(C)C)CC1 (centres undefined) | . | 45* | 79 | 1
COc1ccc(OC)c(-c2c3cc(O)c(=O)cc-3oc3cc(O)c(O)cc23)c1 | i | 46* | -18 | -17
NS(=O)(=O)c1cc2c(cc1Cl)NC(CC1CCCC1)NS2(=O)=O (centres undefined) | i | -3 | 1 | -4
COc1cc2c(-c3ccc(O)cc3)nc3c(c(C)nn3-c3ccccc3)c2cc1OC | i | 1 | 160* | -1
O=C(COC(=O)c1ccc(S(=O)(=O)NCc2ccco2)cc1)Nc1ccccc1 | i | 37* | 2 | .
Nc1nn(-c2cccc(F)n2)cc1-c1ccccc1 | i | 1 | 39* | .
CC(C)C[C@H]1CN([C@@H](Cc2ccccc2)CN2CCC[C@@H]2CN2C(=O)C(=O)NC[C@@H]2Cc2ccc(O)cc2)C(=O)C(=O)N1CC1CCCCCC1 | i | 37* | 2 | .
COc1cc(/C=C(\NC(C)=O)C(=O)Nc2cccc(O)c2)ccc1OC(C)=O | i | 1 | 37* | 12
Cc1cccc(NS(=O)(=O)c2ccc(NC(=O)N3CCCCC3)cc2)c1 | i | 43* | 0 | -3
COc1ccc2nc(N3CCCCC3)c(/C=C3\SC(=S)NC3=O)cc2c1 | + | 17 | 16 | 11
COc1ccccc1CN(C)C(=O)c1ccc(S(=O)(=O)NCc2ccco2)cc1 | i | -6 | 1 | .
O=C(CCN1C(=O)/C(=C/c2ccc3c(c2)OCO3)SC1=S)Nc1ccc(C(=O)O)cc1 | i | 9 | 6 | 9
CCOc1ccc(C(=O)Nc2cc(NC(=O)c3ccc(OCC)c(Cl)c3)cc(C(=O)O)c2)cc1Cl | i | 49* | 0 | .
CC1=NN(c2ccccc2)C(=O)C1N=Nc1ccc(C)cc1 (centres undefined) | . | . | . | -2
O=C(N/N=C/c1ccc(N2CCCCC2)o1)c1ccccc1 | i | -15 | 1 | 4
N#Cc1c(NC(=S)NC(=O)c2ccccc2)sc2c1CCC2 | i | 1 | 20 | 3
Cc1ccc(-c2nn(-c3ccccc3)cc2C=C2SC(=S)N(CCS(=O)(=O)O)C2=O)cc1 | i | 47* | -29 | .

Screens as filed in PubChem BioAssay.
